In ChEMBL document CHEMBL4145690, “Rational Design and Structure Validation of a Novel Peptide Inhibitor of the Adenomatous-Polyposis-Coli (APC)-Rho-Guanine-Nucleotide-Exchange-Factor-4 (Asef) Interaction” (J Med Chem, 2018):
*1 amine or outer side, *2 acyl side, *3 side chain or, on linkers, in order; H or OH if unused. Where a SMILES comes first, the peptide text is derived from it. [ ]: non-standard residue; d: D form. The star is where a group is joined. Ala(4-thiazolyl) = N[C@@H](Cc1cscn1)C(=O)O; Leu(4,5-dehydro) = C=C(C)C[C@H](N)C(=O)O; X1 = O=C([C@H](Cc1ccc(Br)s1)N[*:1])[*:2]; Ala(2-furyl) = N[C@@H](Cc1ccco1)C(=O)O; Ala(cHept) = N[C@@H](CC1CCCCCC1)C(=O)O; 1Nal = N[C@@H](Cc1cccc2ccccc12)C(=O)O; 2Nal = N[C@@H](Cc1ccc2ccccc2c1)C(=O)O; Ala(cPent) = N[C@@H](CC1CCCC1)C(=O)O; Met(O2) = CS(=O)(=O)CC[C@H](N)C(=O)O; Gly(octyl) = CCCCCCCC[C@H](N)C(=O)O; Gly(cPent) = N[C@H](C(=O)O)C1CCCC1; Ala(cPr) = N[C@@H](CC1CC1)C(=O)O; Met(O) = CS(=O)CC[C@H](N)C(=O)O; 2Thi = N[C@@H](Cc1cccs1)C(=O)O; 3Thi = N[C@@H](Cc1ccsc1)C(=O)O; Cha = N[C@@H](CC1CCCCC1)C(=O)O; Aic = NC1(C(=O)O)Cc2ccccc2C1; Cba = N[C@@H](CC1CCC1)C(=O)O; Chg = N[C@H](C(=O)O)C1CCCCC1; Phg = N[C@H](C(=O)O)c1ccccc1; Tle = CC(C)(C)[C@H](N)C(=O)O; Ac8c = NC1(C(=O)O)CCCCCCC1; Pra = C#CC[C@H](N)C(=O)O; Cbz = O=C(OCc1ccccc1)*

Biological target: Adenomatous polyposis coli protein (Homo sapiens, UniProt P25054)
Experiment: Binding affinity to APC protein (303 to 739 residues) (unknown origin) incubated for 60 mins followed by probe addition and measured after 60 mins by competitive fluorescence polarization assay
In short: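 Peptide in DMSO preincubated with protein 60 min at room temperature with shaking; probe added, then 60 min more. Controls: blank, tracer only, complex only. IC50 from dose-response curves, mean of three independent experiments.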

Sequence of Adenomatous polyposis coli protein (P25054 whole entry, the tested form may be a part): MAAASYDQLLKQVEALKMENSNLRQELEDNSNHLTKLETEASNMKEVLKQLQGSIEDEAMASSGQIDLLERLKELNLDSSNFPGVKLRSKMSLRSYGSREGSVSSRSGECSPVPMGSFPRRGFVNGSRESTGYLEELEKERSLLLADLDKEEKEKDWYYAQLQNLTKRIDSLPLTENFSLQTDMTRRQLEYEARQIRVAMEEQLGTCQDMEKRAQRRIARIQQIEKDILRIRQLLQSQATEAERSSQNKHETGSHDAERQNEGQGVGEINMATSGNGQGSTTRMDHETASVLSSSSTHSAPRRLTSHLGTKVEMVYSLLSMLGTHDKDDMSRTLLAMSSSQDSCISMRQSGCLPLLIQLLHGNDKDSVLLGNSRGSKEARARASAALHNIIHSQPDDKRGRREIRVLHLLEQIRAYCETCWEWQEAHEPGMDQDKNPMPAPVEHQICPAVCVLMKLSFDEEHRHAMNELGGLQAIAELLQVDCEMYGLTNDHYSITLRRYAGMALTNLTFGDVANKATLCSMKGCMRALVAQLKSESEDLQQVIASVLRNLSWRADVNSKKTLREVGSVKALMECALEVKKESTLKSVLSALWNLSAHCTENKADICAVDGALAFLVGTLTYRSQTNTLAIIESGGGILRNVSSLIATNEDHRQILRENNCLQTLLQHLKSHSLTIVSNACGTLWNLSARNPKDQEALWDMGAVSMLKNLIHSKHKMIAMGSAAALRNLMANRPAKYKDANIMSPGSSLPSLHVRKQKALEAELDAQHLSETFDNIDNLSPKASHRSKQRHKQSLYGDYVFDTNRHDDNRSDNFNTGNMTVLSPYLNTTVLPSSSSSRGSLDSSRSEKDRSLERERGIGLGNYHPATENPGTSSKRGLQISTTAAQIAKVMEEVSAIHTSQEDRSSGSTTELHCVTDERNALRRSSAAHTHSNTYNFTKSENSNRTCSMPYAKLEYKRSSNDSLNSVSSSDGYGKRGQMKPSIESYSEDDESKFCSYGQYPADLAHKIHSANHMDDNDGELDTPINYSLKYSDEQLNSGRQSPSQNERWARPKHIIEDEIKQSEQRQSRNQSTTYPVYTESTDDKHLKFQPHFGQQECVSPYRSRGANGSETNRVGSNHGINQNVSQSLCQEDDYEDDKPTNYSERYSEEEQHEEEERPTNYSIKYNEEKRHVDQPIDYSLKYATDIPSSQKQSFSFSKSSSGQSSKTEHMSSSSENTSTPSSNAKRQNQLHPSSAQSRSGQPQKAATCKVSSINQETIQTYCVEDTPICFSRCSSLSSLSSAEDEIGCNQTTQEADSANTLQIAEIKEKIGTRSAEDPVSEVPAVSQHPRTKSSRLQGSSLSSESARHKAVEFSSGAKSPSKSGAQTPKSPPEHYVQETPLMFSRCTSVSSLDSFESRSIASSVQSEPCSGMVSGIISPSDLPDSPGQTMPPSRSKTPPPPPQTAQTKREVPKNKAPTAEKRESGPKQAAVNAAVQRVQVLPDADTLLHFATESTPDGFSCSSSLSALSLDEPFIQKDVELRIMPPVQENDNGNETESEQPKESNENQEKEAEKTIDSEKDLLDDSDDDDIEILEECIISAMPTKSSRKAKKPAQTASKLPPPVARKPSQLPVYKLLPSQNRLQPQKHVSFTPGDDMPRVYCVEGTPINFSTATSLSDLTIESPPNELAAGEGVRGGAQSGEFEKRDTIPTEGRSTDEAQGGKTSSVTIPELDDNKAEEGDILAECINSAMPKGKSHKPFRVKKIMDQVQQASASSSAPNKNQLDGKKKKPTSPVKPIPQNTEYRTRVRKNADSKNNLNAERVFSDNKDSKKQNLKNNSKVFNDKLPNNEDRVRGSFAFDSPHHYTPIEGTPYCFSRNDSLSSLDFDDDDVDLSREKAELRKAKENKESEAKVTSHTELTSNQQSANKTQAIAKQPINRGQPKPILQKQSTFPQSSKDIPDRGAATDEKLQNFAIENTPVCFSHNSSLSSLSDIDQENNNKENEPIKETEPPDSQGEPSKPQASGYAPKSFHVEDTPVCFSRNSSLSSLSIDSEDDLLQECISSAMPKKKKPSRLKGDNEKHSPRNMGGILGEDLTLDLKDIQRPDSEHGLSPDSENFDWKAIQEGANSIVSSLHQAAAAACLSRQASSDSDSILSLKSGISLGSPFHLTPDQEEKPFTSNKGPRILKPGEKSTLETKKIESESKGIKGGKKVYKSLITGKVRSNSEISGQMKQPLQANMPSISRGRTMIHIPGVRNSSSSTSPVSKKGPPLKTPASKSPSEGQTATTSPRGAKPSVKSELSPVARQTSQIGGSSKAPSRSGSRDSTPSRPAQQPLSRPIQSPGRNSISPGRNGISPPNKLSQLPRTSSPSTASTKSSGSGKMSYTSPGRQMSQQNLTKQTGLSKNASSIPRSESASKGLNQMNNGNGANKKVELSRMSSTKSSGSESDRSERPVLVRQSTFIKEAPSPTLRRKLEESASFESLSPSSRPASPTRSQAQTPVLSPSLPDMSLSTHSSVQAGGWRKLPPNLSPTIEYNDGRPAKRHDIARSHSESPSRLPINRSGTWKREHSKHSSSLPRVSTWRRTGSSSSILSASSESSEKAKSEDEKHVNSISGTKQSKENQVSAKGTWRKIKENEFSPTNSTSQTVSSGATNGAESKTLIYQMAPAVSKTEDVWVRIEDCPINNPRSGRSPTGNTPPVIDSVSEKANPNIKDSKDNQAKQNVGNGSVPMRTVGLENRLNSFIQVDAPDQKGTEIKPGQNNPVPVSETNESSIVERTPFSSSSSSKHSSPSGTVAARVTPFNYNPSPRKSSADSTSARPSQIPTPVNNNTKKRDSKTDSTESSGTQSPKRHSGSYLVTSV

| Compound | IC50 |
| --- | --- |
| CC(C)C[C@H](NC(=O)[C@@H](NC(=O)[C@H](CCC(=O)O)NC(=O)CNC(=O)[C@H](C)NC(=O)OCc1ccccc1)[C@H](C)O)C(=O)N[C@@H](Cc1ccc(O)cc1)C(=O)N[C@@H](CCC(=O)O)C(N)=O | 2.01 µM |
| C[C@H](NC(=O)OCc1ccccc1)C(=O)NCC(=O)N[C@@H](CCC(=O)O)C(=O)N[C@@H](C)C(=O)N[C@@H](CC1CCCC1)C(=O)N[C@@H](Cc1ccc(O)cc1)C(=O)N[C@@H](CCC(=O)O)C(N)=O (Cbz-AGEA[Ala(cPent)]YE-NH2) | 0.57 µM |
| CC(C)C[C@H](NC(=O)[C@H](CS)NC(=O)[C@H](CCC(=O)O)NC(=O)CNC(=O)[C@H](C)NC(=O)OCc1ccccc1)C(=O)N[C@@H](Cc1ccc(O)cc1)C(=O)N[C@@H](CCC(=O)O)C(N)=O (Cbz-AGECLYE-NH2) | 1.51 µM |
| CC(C)C[C@H](NC(=O)[C@H](CC(=O)O)NC(=O)[C@H](CCC(=O)O)NC(=O)CNC(=O)[C@H](C)NC(=O)OCc1ccccc1)C(=O)N[C@@H](Cc1ccc(O)cc1)C(=O)N[C@@H](CCC(=O)O)C(N)=O (Cbz-AGEDLYE-NH2) | 6.35 µM |
| CC(C)C[C@H](NC(=O)[C@H](CC(N)=O)NC(=O)[C@H](CCC(=O)O)NC(=O)CNC(=O)[C@H](C)NC(=O)OCc1ccccc1)C(=O)N[C@@H](Cc1ccc(O)cc1)C(=O)N[C@@H](CCC(=O)O)C(N)=O (Cbz-AGENLYE-NH2) | 5.19 µM |
| C[C@H](NC(=O)OCc1ccccc1)C(=O)NCC(=O)N[C@@H](CCC(=O)O)C(=O)N[C@@H](CO)C(=O)N[C@@H](Cc1ccccc1)C(=O)N[C@@H](Cc1ccc(O)cc1)C(=O)N[C@@H](CCC(=O)O)C(N)=O (Cbz-AGESFYE-NH2) | 4.36 µM |
| C[C@H](NC(=O)OCc1ccccc1)C(=O)NCC(=O)N[C@@H](CCC(=O)O)C(=O)N[C@@H](CO)C(=O)NCC(=O)N[C@@H](Cc1ccc(O)cc1)C(=O)N[C@@H](CCC(=O)O)C(N)=O (Cbz-AGESGYE-NH2) | 109 µM |
| C[C@H](NC(=O)OCc1ccccc1)C(=O)NCC(=O)N[C@@H](CCC(=O)O)C(=O)N[C@@H](CO)C(=O)N[C@@H](Cc1c[nH]cn1)C(=O)N[C@@H](Cc1ccc(O)cc1)C(=O)N[C@@H](CCC(=O)O)C(N)=O (Cbz-AGESHYE-NH2) | 50.6 µM |
| CC[C@H](C)[C@H](NC(=O)[C@H](CO)NC(=O)[C@H](CCC(=O)O)NC(=O)CNC(=O)[C@H](C)NC(=O)OCc1ccccc1)C(=O)N[C@@H](Cc1ccc(O)cc1)C(=O)N[C@@H](CCC(=O)O)C(N)=O (Cbz-AGESIYE-NH2) | 3.85 µM |
| CSCC[C@H](NC(=O)[C@H](CO)NC(=O)[C@H](CCC(=O)O)NC(=O)CNC(=O)[C@H](C)NC(=O)OCc1ccccc1)C(=O)N[C@@H](Cc1ccc(O)cc1)C(=O)N[C@@H](CCC(=O)O)C(N)=O (Cbz-AGESMYE-NH2) | 3.3 µM |
| CC(C)[C@H](NC(=O)[C@H](CO)NC(=O)[C@H](CCC(=O)O)NC(=O)CNC(=O)[C@H](C)NC(=O)OCc1ccccc1)C(=O)N[C@@H](Cc1ccc(O)cc1)C(=O)N[C@@H](CCC(=O)O)C(N)=O (Cbz-AGESVYE-NH2) | 12.4 µM |
| C[C@H](NC(=O)OCc1ccccc1)C(=O)NCC(=O)N[C@@H](CCC(=O)O)C(=O)N[C@@H](CO)C(=O)N[C@@H](Cc1c[nH]c2ccccc12)C(=O)N[C@@H](Cc1ccc(O)cc1)C(=O)N[C@@H](CCC(=O)O)C(N)=O (Cbz-AGESWYE-NH2) | 10.5 µM |
| C[C@H](NC(=O)OCc1ccccc1)C(=O)NCC(=O)N[C@@H](CCC(=O)O)C(=O)N[C@@H](CO)C(=O)N[C@@H](Cc1ccc(O)cc1)C(=O)N[C@@H](Cc1ccc(O)cc1)C(=O)N[C@@H](CCC(=O)O)C(N)=O (Cbz-AGESYYE-NH2) | 5.07 µM |
| C[C@H](NC(=O)OCc1ccccc1)C(=O)NCC(=O)N[C@@H](CCC(=O)O)C(=O)N[C@@H](CO)C(=O)N[C@@H](Cc1cccc2ccccc12)C(=O)N[C@@H](Cc1ccc(O)cc1)C(=O)N[C@@H](CCC(=O)O)C(N)=O (Cbz-AGES[1Nal]YE-NH2) | 10.1 µM |
| C[C@H](NC(=O)OCc1ccccc1)C(=O)NCC(=O)N[C@@H](CCC(=O)O)C(=O)N[C@@H](CO)C(=O)N[C@@H](Cc1ccc2ccccc2c1)C(=O)N[C@@H](Cc1ccc(O)cc1)C(=O)N[C@@H](CCC(=O)O)C(N)=O (Cbz-AGES[2Nal]YE-NH2) | 3.96 µM |
| C[C@H](NC(=O)OCc1ccccc1)C(=O)NCC(=O)N[C@@H](CCC(=O)O)C(=O)N[C@@H](CO)C(=O)N[C@@H](Cc1cccs1)C(=O)N[C@@H](Cc1ccc(O)cc1)C(=O)N[C@@H](CCC(=O)O)C(N)=O (Cbz-AGES[2Thi]YE-NH2) | 4.01 µM |
| C[C@H](NC(=O)OCc1ccccc1)C(=O)NCC(=O)N[C@@H](CCC(=O)O)C(=O)N[C@@H](CO)C(=O)N[C@@H](Cc1ccsc1)C(=O)N[C@@H](Cc1ccc(O)cc1)C(=O)N[C@@H](CCC(=O)O)C(N)=O (Cbz-AGES[3Thi]YE-NH2) | 6.86 µM |
| C[C@H](NC(=O)OCc1ccccc1)C(=O)NCC(=O)N[C@@H](CCC(=O)O)C(=O)N[C@@H](CO)C(=O)NC1(C(=O)N[C@@H](Cc2ccc(O)cc2)C(=O)N[C@@H](CCC(=O)O)C(N)=O)CCCCCCC1 (Cbz-AGES[Ac8c]YE-NH2) | 10.3 µM |

| Compound | IC50 |
| --- | --- |
| C[C@H](NC(=O)OCc1ccccc1)C(=O)NCC(=O)N[C@@H](CCC(=O)O)C(=O)N[C@@H](CO)C(=O)NC1(C(=O)N[C@@H](Cc2ccc(O)cc2)C(=O)N[C@@H](CCC(=O)O)C(N)=O)Cc2ccccc2C1 (Cbz-AGES[Aic]YE-NH2) | 25.6 µM |
| C[C@H](NC(=O)OCc1ccccc1)C(=O)NCC(=O)N[C@@H](CCC(=O)O)C(=O)N[C@@H](CO)C(=O)N[C@@H](Cc1ccco1)C(=O)N[C@@H](Cc1ccc(O)cc1)C(=O)N[C@@H](CCC(=O)O)C(N)=O (Cbz-AGES[Ala(2-furyl)]YE-NH2) | 6.95 µM |
| C[C@H](NC(=O)OCc1ccccc1)C(=O)NCC(=O)N[C@@H](CCC(=O)O)C(=O)N[C@@H](CO)C(=O)N[C@@H](Cc1cscn1)C(=O)N[C@@H](Cc1ccc(O)cc1)C(=O)N[C@@H](CCC(=O)O)C(N)=O (Cbz-AGES[Ala(4-thiazolyl)]YE-NH2) | 16.4 µM |
| C[C@H](NC(=O)OCc1ccccc1)C(=O)NCC(=O)N[C@@H](CCC(=O)O)C(=O)N[C@@H](CO)C(=O)N[C@@H](CC1CCCCCC1)C(=O)N[C@@H](Cc1ccc(O)cc1)C(=O)N[C@@H](CCC(=O)O)C(N)=O (Cbz-AGES[Ala(cHept)]YE-NH2) | 1.94 µM |
| C[C@H](NC(=O)OCc1ccccc1)C(=O)NCC(=O)N[C@@H](CCC(=O)O)C(=O)N[C@@H](CO)C(=O)N[C@@H](CC1CCCC1)C(=O)N[C@@H](Cc1ccc(O)cc1)C(=O)N[C@@H](CCC(=O)O)C(N)=O (Cbz-AGES[Ala(cPent)]YE-NH2) | 0.62 µM |
| C[C@H](NC(=O)OCc1ccccc1)C(=O)NCC(=O)N[C@@H](CCC(=O)O)C(=O)N[C@@H](CO)C(=O)N[C@@H](CC1CC1)C(=O)N[C@@H](Cc1ccc(O)cc1)C(=O)N[C@@H](CCC(=O)O)C(N)=O (Cbz-AGES[Ala(cPr)]YE-NH2) | 1.26 µM |
| C[C@H](NC(=O)OCc1ccccc1)C(=O)NCC(=O)N[C@@H](CCC(=O)O)C(=O)N[C@@H](CO)C(=O)N[C@@H](CC1CCC1)C(=O)N[C@@H](Cc1ccc(O)cc1)C(=O)N[C@@H](CCC(=O)O)C(N)=O (Cbz-AGES[Cba]YE-NH2) | 1.53 µM |
| C[C@H](NC(=O)OCc1ccccc1)C(=O)NCC(=O)N[C@@H](CCC(=O)O)C(=O)N[C@@H](CO)C(=O)N[C@@H](CC1CCCCC1)C(=O)N[C@@H](Cc1ccc(O)cc1)C(=O)N[C@@H](CCC(=O)O)C(N)=O (Cbz-AGES[Cha]YE-NH2) | 1.3 µM |
| C[C@H](NC(=O)OCc1ccccc1)C(=O)NCC(=O)N[C@@H](CCC(=O)O)C(=O)N[C@@H](CO)C(=O)N[C@H](C(=O)N[C@@H](Cc1ccc(O)cc1)C(=O)N[C@@H](CCC(=O)O)C(N)=O)C1CCCCC1 (Cbz-AGES[Chg]YE-NH2) | 2.95 µM |
| C[C@H](NC(=O)OCc1ccccc1)C(=O)NCC(=O)N[C@@H](CCC(=O)O)C(=O)N[C@@H](CO)C(=O)N[C@H](C(=O)N[C@@H](Cc1ccc(O)cc1)C(=O)N[C@@H](CCC(=O)O)C(N)=O)C1CCCC1 (Cbz-AGES[Gly(cPent)]YE-NH2) | 4.07 µM |
| CCCCCCCC[C@H](NC(=O)[C@H](CO)NC(=O)[C@H](CCC(=O)O)NC(=O)CNC(=O)[C@H](C)NC(=O)OCc1ccccc1)C(=O)N[C@@H](Cc1ccc(O)cc1)C(=O)N[C@@H](CCC(=O)O)C(N)=O (Cbz-AGES[Gly(octyl)]YE-NH2) | 3.02 µM |
| C=C(C)C[C@H](NC(=O)[C@H](CO)NC(=O)[C@H](CCC(=O)O)NC(=O)CNC(=O)[C@H](C)NC(=O)OCc1ccccc1)C(=O)N[C@@H](Cc1ccc(O)cc1)C(=O)N[C@@H](CCC(=O)O)C(N)=O (Cbz-AGES[Leu(4,5-dehydro)]YE-NH2) | 3.64 µM |
| C[C@H](NC(=O)OCc1ccccc1)C(=O)NCC(=O)N[C@@H](CCC(=O)O)C(=O)N[C@@H](CO)C(=O)N[C@@H](CCS(C)(=O)=O)C(=O)N[C@@H](Cc1ccc(O)cc1)C(=O)N[C@@H](CCC(=O)O)C(N)=O (Cbz-AGES[Met(O2)]YE-NH2) | 5.73 µM |
| C[C@H](NC(=O)OCc1ccccc1)C(=O)NCC(=O)N[C@@H](CCC(=O)O)C(=O)N[C@@H](CO)C(=O)N[C@@H](CC[S+](C)[O-])C(=O)N[C@@H](Cc1ccc(O)cc1)C(=O)N[C@@H](CCC(=O)O)C(N)=O (stereo partly specified) (Cbz-AGES[Met(O)]YE-NH2) | 13.9 µM |
| C[C@H](NC(=O)OCc1ccccc1)C(=O)NCC(=O)N[C@@H](CCC(=O)O)C(=O)N[C@@H](CO)C(=O)N[C@H](C(=O)N[C@@H](Cc1ccc(O)cc1)C(=O)N[C@@H](CCC(=O)O)C(N)=O)c1ccccc1 (Cbz-AGES[Phg]YE-NH2) | 4.29 µM |
| C#CC[C@H](NC(=O)[C@H](CO)NC(=O)[C@H](CCC(=O)O)NC(=O)CNC(=O)[C@H](C)NC(=O)OCc1ccccc1)C(=O)N[C@@H](Cc1ccc(O)cc1)C(=O)N[C@@H](CCC(=O)O)C(N)=O (Cbz-AGES[Pra]YE-NH2) | 30.8 µM |
| C[C@H](NC(=O)OCc1ccccc1)C(=O)NCC(=O)N[C@@H](CCC(=O)O)C(=O)N[C@@H](CO)C(=O)N[C@H](C(=O)N[C@@H](Cc1ccc(O)cc1)C(=O)N[C@@H](CCC(=O)O)C(N)=O)C(C)(C)C (Cbz-AGES[Tle]YE-NH2) | 31.5 µM |
| C[C@H](NC(=O)OCc1ccccc1)C(=O)NCC(=O)N[C@@H](CCC(=O)O)C(=O)N[C@@H](CO)C(=O)N[C@@H](Cc1ccc(Br)s1)C(=O)N[C@@H](Cc1ccc(O)cc1)C(=O)N[C@@H](CCC(=O)O)C(N)=O (Cbz-AGES[X1]YE-NH2) | 5 µM |
